# Results published in ChEMBL document CHEMBL2407075, “Sulphonamido-quinoxalines: search for anticancer agent” (Eur J Med Chem, 2013).
# How the values were obtained:
# [1] = tested on: UACC-62; test: Growth inhibition of human UACC62 cells at 10 uM after 48 hrs by sulforhodamine B assay; assay type: functional; conditions: UACC-62, 48 h, read-out: GI
# In short: (§1)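 Single-dose screen at 10 µM across the NCI 60 panel. Cells in RPMI 1640 with 5% FBS and 2 mM L-glutamine, plated at 5000–40,000/well and preincubated 24 h at 37 °C, 5% CO2. Drug in DMSO, 48 h exposure. Fixed with TCA, stained with SRB, A515 read. Percent growth is taken relative to untreated control, and inhibition is 100 minus growth.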
# [2] = tested on: Malme-3M; test: Growth inhibition of human MALME-3M cells at 10 uM after 48 hrs by sulforhodamine B assay; assay type: functional; conditions: read-out: GI; in short: as §1
# [3] = tested on: OVCAR-8; test: Growth inhibition of human OVCAR8 cells at 10 uM after 48 hrs by sulforhodamine B assay; assay type: functional; conditions: OVCAR-8, 48 h, read-out: GI; in short: as §1
# [4] = tested on: HOP-62; test: Growth inhibition of human HOP62 cells at 10 uM after 48 hrs by sulforhodamine B assay; assay type: functional; conditions: HOP-62, 48 h, read-out: GI
# In short: (§2)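 NCI-60 one-dose primary screen at a single 10 µM concentration. Cells in RPMI 1640 with 5% FBS, preincubated 24 h at 37 °C, 5% CO2. Drug exposure 48 h, then TCA fixation, SRB staining and absorbance at 515 nm. Percent growth calculated against time-zero and untreated control wells, then converted to percent growth inhibition.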
# [5] = tested on: IGROV-1; test: Growth inhibition of human IGROV1 cells at 10 uM after 48 hrs by sulforhodamine B assay; assay type: functional; conditions: IGROV-1, 48 h, read-out: GI; in short: as §1
# [6] = tested on: OVCAR-5; test: Growth inhibition of human OVCAR5 cells at 10 uM after 48 hrs by sulforhodamine B assay; assay type: functional; conditions: OVCAR-5, 48 h, read-out: GI; in short: as §1
# [7] = tested on: HCT-116; test: Growth inhibition of human HCT116 cells at 10 uM after 48 hrs by sulforhodamine B assay; assay type: functional; conditions: HCT-116, 48 h, read-out: GI; in short: as §2
# [8] = tested on: SN12C; test: Growth inhibition of human SN12C cells at 10 uM after 48 hrs by sulforhodamine B assay; assay type: functional; conditions: read-out: GI; in short: as §1
# [9] = tested on: NCI-H460; test: Growth inhibition of human NCI-H460 cells at 10 uM after 48 hrs by sulforhodamine B assay; assay type: functional; conditions: NCI-H460, 48 h, read-out: GI; in short: as §1
# [10] = tested on: PC-3; test: Growth inhibition of human PC3 cells at 10 uM after 48 hrs by sulforhodamine B assay; assay type: functional; conditions: PC-3, 48 h, read-out: GI; in short: as §1
# [11] = tested on: OVCAR-4; test: Growth inhibition of human OVCAR4 cells at 10 uM after 48 hrs by sulforhodamine B assay; assay type: functional; conditions: OVCAR-4, 48 h, read-out: GI; in short: as §1
# [12] = tested on: SK-MEL-28; test: Growth inhibition of human SK-MEL-28 cells at 10 uM after 48 hrs by sulforhodamine B assay; assay type: functional; conditions: SK-MEL-28, 48 h, read-out: GI; in short: as §1
# [13] = tested on: NCI-H226; test: Growth inhibition of human NCI-H226 cells at 10 uM after 48 hrs by sulforhodamine B assay; assay type: functional; conditions: NCI-H226, 48 h, read-out: GI; in short: as §1
# [14] = tested on: SNB-19; test: Growth inhibition of human SNB19 cells at 10 uM after 48 hrs by sulforhodamine B assay; assay type: functional; conditions: SNB-19, 48 h, read-out: GI; in short: as §1
# [15] = Growth inhibition of human EKVX cells at 10 uM after 48 hrs by sulforhodamine B assay; assay type: functional; conditions: read-out: GI; in short: as §2
# [16] = tested on: U-251; test: Growth inhibition of human U251 cells at 10 uM after 48 hrs by sulforhodamine B assay; assay type: functional; conditions: U-251, 48 h, read-out: GI; in short: as §1
# [17] = Oral bioavailability in human; assay type: ADME, organism-based; conditions: in silico prediction
# [18] = tested on: SK-MEL-2; test: Growth inhibition of human SK-MEL-2 cells at 10 uM after 48 hrs by sulforhodamine B assay; assay type: functional; conditions: SK-MEL-2, 48 h, read-out: GI; in short: as §1
# [19] = tested on: NCI-H322M; test: Growth inhibition of human NCI-H322M cells at 10 uM after 48 hrs by sulforhodamine B assay; assay type: functional; conditions: read-out: GI; in short: as §1
# [20] = tested on: HL-60(TB); test: Growth inhibition of human HL-60(TB) cells at 10 uM after 48 hrs by sulforhodamine B assay; assay type: functional; conditions: HL-60, 48 h, read-out: GI
# In short: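 Single-dose NCI-60 primary screen at 10 µM, 48 h exposure, SRB read-out. Growth percentage of treated versus untreated cells was recorded and given as percent inhibition by subtraction.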
# [21] = tested on: A549; test: Growth inhibition of human A549/ATCC cells at 10 uM after 48 hrs by sulforhodamine B assay; assay type: functional; conditions: A549, 48 h, read-out: GI
# In short: (§3)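 Single-dose NCI-60 prescreen at 10 µM for 48 h at 37 °C and 5% CO2, using cells grown in RPMI 1640 with 5% FBS and 2 mM glutamine. Protein was measured by SRB after TCA fixation: 10% final for adherent lines, 16% for suspension lines. Absorbance was read at 515 nm. Percent growth inhibition was obtained by subtracting percent growth from 100.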
# [22] = tested on: KM12; test: Growth inhibition of human KM12 cells at 10 uM after 48 hrs by sulforhodamine B assay; assay type: functional; conditions: KM12, 48 h, read-out: GI; in short: as §1
# [23] = tested on: RPMI-8226; test: Growth inhibition of human RPMI8226 cells at 10 uM after 48 hrs by sulforhodamine B assay; assay type: functional; conditions: RPMI-8226, 48 h, read-out: GI; in short: as §1
# [24] = tested on: OVCAR-3; test: Growth inhibition of human OVCAR3 cells at 10 uM after 48 hrs by sulforhodamine B assay; assay type: functional; conditions: OVCAR-3, 48 h, read-out: GI; in short: as §1
# [25] = tested on: LOX IMVI; test: Growth inhibition of human LOXIMVI cells at 10 uM after 48 hrs by sulforhodamine B assay; assay type: functional; conditions: read-out: GI; in short: as §1
# [26] = tested on: UO-31; test: Growth inhibition of human UO31 cells at 10 uM after 48 hrs by sulforhodamine B assay; assay type: functional; conditions: UO-31, 48 h, read-out: GI; in short: as §1
# [27] = tested on: SF-268; test: Growth inhibition of human SF268 cells at 10 uM after 48 hrs by sulforhodamine B assay; assay type: functional; conditions: SF-268, 48 h, read-out: GI; in short: as §1
# [28] = tested on: M14; test: Growth inhibition of human M14 cells at 10 uM after 48 hrs by sulforhodamine B assay; assay type: functional; conditions: M14, 48 h, read-out: GI; in short: as §1
# [29] = tested on: CAKI-1; test: Growth inhibition of human CAKI-1 cells at 10 uM after 48 hrs by sulforhodamine B assay; assay type: functional; conditions: CAKI-1, 48 h, read-out: GI; in short: as §3
# [30] = tested on: ACHN; test: Growth inhibition of human ACHN cells at 10 uM after 48 hrs by sulforhodamine B assay; assay type: functional; conditions: read-out: GI; in short: as §3
# [31] = tested on: MDA-MB-435; test: Growth inhibition of human MDA-MB-435 cells at 10 uM after 48 hrs by sulforhodamine B assay; assay type: functional; conditions: MDA-MB-435, 48 h, read-out: GI; in short: as §1
# [32] = tested on: K562; test: Growth inhibition of human K562 cells at 10 uM after 48 hrs by sulforhodamine B assay; assay type: functional; conditions: K562, 48 h, read-out: GI; in short: as §1
# [33] = tested on: NCI-H23; test: Growth inhibition of human NCI-H23 cells at 10 uM after 48 hrs by sulforhodamine B assay; assay type: functional; conditions: NCI-H23, 48 h, read-out: GI; in short: as §1
# [34] = tested on: SF-295; test: Growth inhibition of human SF295 cells at 10 uM after 48 hrs by sulforhodamine B assay; assay type: functional; conditions: SF-295, 48 h, read-out: GI; in short: as §1
Structure (SMILES),inhibition of growth at 10 µM [1] [%],inhibition of growth at 10 µM [2] [%],inhibition of growth at 10 µM [3] [%],inhibition of growth at 10 µM [4] [%],inhibition of growth at 10 µM [5] [%],inhibition of growth at 10 µM [6] [%],inhibition of growth at 10 µM [7] [%],inhibition of growth at 10 µM [8] [%],inhibition of growth at 10 µM [9] [%],inhibition of growth at 10 µM [10] [%],inhibition of growth at 10 µM [11] [%],inhibition of growth at 10 µM [12] [%],inhibition of growth at 10 µM [13] [%],inhibition of growth at 10 µM [14] [%],inhibition of growth at 10 µM [15] [%],inhibition of growth at 10 µM [16] [%],bioavailability [17] [%],inhibition of growth at 10 µM [18] [%],inhibition of growth at 10 µM [19] [%],inhibition of growth at 10 µM [20] [%],further results
O=S(=O)(Nc1cccc2ccccc12)c1ccc2nc(-c3ccccc3)c(-c3ccccc3)nc2c1,28.9,9.98,20.6,2.24,1.78,2.98,49.9,8.87,23.6,41.8,31.2,5.98,44,9.78,71.2,7.23,100,14.9,22.2,71,inhibition of growth at 10 µM [21]: 15.3%; inhibition of growth at 10 µM [22]: 29.9%; inhibition of growth at 10 µM [23]: 44.3%; inhibition of growth at 10 µM [24]: 30.9%; inhibition of growth at 10 µM [25]: 32.9%; inhibition of growth at 10 µM [26]: 17.9%; inhibition of growth at 10 µM [27]: 2.78%; inhibition of growth at 10 µM [28]: 2.23%; inhibition of growth at 10 µM [29]: 3.34%; inhibition of growth at 10 µM [30]: 21.9%; inhibition of growth at 10 µM [31]: 20.4%; inhibition of growth at 10 µM [32]: 49.6%; inhibition of growth at 10 µM [33]: 21.3%; inhibition of growth at 10 µM [34]: 3.88%
NC(=S)NNS(=O)(=O)c1ccc2nc(-c3ccccc3)c(-c3ccccc3)nc2c1,24.3,2.94,5.83,38.7,8.83,4.85,17.8,6.98,15.6,34.6,16.5,6.93,52.9,14.8,23.7,26.8,81.4,7.94,2.92,40.6,inhibition of growth at 10 µM [21]: 34.7%; inhibition of growth at 10 µM [22]: 15.9%; inhibition of growth at 10 µM [23]: 46.4%; inhibition of growth at 10 µM [24]: 1.84%; inhibition of growth at 10 µM [25]: 11.2%; inhibition of growth at 10 µM [26]: 13.7%; inhibition of growth at 10 µM [27]: 2.92%; inhibition of growth at 10 µM [28]: 4.23%; inhibition of growth at 10 µM [29]: 2.94%; inhibition of growth at 10 µM [30]: 1.83%; inhibition of growth at 10 µM [31]: 11.1%; inhibition of growth at 10 µM [32]: 34.8%; inhibition of growth at 10 µM [33]: 11.6%; inhibition of growth at 10 µM [34]: 8.92%
CC(=S)NS(=O)(=O)c1ccc2nc(-c3ccccc3)c(-c3ccccc3)nc2c1,20.7,2.85,3.93,2.84,14.8,2.84,14.5,2.83,8.63,33.9,13.4,1.73,53.6,2.12,8.53,10.3,94.7,8.53,17.8,35.3,inhibition of growth at 10 µM [21]: 7.74%; inhibition of growth at 10 µM [22]: 16.8%; inhibition of growth at 10 µM [23]: 39.6%; inhibition of growth at 10 µM [24]: 1.94%; inhibition of growth at 10 µM [25]: 12.2%; inhibition of growth at 10 µM [26]: 10.6%; inhibition of growth at 10 µM [27]: 1.86%; inhibition of growth at 10 µM [28]: 2.85%; inhibition of growth at 10 µM [29]: 5.83%; inhibition of growth at 10 µM [30]: 16.6%; inhibition of growth at 10 µM [31]: 4.73%; inhibition of growth at 10 µM [32]: 26.8%; inhibition of growth at 10 µM [33]: 11.7%; inhibition of growth at 10 µM [34]: 5.83%
O=S(=O)(Nc1ccc(Cl)cc1)c1ccc2nc(-c3ccccc3)c(-c3ccccc3)nc2c1,30.6,6.64,34.8,12.8,20.8,18.3,59.6,26.9,47.1,60,30.3,14.6,-2.45,31.9,57.8,39.5,100,23.9,32.8,66.7,inhibition of growth at 10 µM [21]: 41.9%; inhibition of growth at 10 µM [22]: 38.7%; inhibition of growth at 10 µM [23]: 86%; inhibition of growth at 10 µM [24]: 28.8%; inhibition of growth at 10 µM [25]: 38.4%; inhibition of growth at 10 µM [26]: 29.2%; inhibition of growth at 10 µM [27]: 14.1%; inhibition of growth at 10 µM [28]: 31%; inhibition of growth at 10 µM [29]: 33.9%; inhibition of growth at 10 µM [30]: 23.9%; inhibition of growth at 10 µM [31]: 35.6%; inhibition of growth at 10 µM [32]: 55.6%; inhibition of growth at 10 µM [33]: 26.6%; inhibition of growth at 10 µM [34]: 40.7%
